In the EternaBench riboswitch data:

Tested on: MS2 coat protein
Experiment: apparent Kd, MS2 coat protein; higher = weaker binding; RNA-MaP array; FMN 200 µM where present
In short: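 Green signal was scaled to red-channel RNA signal and control-cluster median Fmax, and the apparent Kd was taken as the median of filtered per-cluster binding-curve fits. The binding series used SNAP-549-labelled MS2 coat protein from 0.7 or 1.5 nM, doubling to 3 µM, on designs transcribed by stalled E. coli RNA polymerase on Illumina sequencing-chip clusters. Each series ran without and then with constant ligand in 100 mM Tris-HCl pH 7.5, 80 mM KCl, 4 mM MgCl2, BSA, DTT, yeast tRNA and Tween-20.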

[1] = designed as: OFF switch for flavin mononucleotide, no ligand
[2] = ligand present: flavin mononucleotide, designed as: OFF switch for flavin mononucleotide
[3] = designed as: ON switch for flavin mononucleotide, no ligand
[4] = ligand present: flavin mononucleotide, designed as: ON switch for flavin mononucleotide

Sequence | apparent Kd [1] [nM] | apparent Kd [2] [nM] | apparent Kd [3] [nM] | apparent Kd [4] [nM]
AUAUAACAUGAGGAUCACCCAUGUCAGGAUAUCGAACCCAACACAACCAAAAUGUCGGCGAGAAGGGACAAAAA | 35.4 | 32.7 |  | 
AGAAACUACGAGAAGGACAUGUGGUCCUUCUAAAACAUGAGGAUCACCCAUGUAGGAUAUCGUAGUUUCAGGAUCGUGAGAUCA | 35.5 | 7.27 |  | 
AGCUGUGGCCGAGGAUAUCACGAACCAUGGAAAACCAUGGAACUCAUACAUGAGGAUCACCCAUGUGAGAAGGCGGUCUCAGCA | 34.1 | 29.6 |  | 
UAUGUAUUCGUAGGAUAUCCGUUGAAACCGUGUGGAGAAGGACGAACAUGAGGAUCACCCAUGUAUCAUGGUGUAGACAAUUUU | 75.3 | 288 |  | 
UCAGGCUUCGAGAAGGACAUGAGGAUCACCCAUGUUAGUUUGAAGCAGCCGUGAGGCUGCAUCAUGUAGGAUAUCGGAGUCUGC | 6.47 | 11.7 |  | 
GAUUACAUCACAGGAUAUAGAAUAAAACAGAUUUUAGAAGGGUGAGCCUCGUCGACCGCGACAUGAGGAUCACCCAUGUUGUGU |  |  | 18.4 | 35.7
UUACUAUUGGAGAAGGGUCCAUCAUAUAGAAGGACAGGAUAUCCAACAUGAGGAUCACCCAUGUGUCACCCAUAUGAGGAUCAC | 41.4 | 82.2 |  | 
AACUCACAUGAGGAUCACCCAUGUGAGGAUAUAUUGUUAUGGAUGUUAUUUUGUAGUGGUAGAAGGCGCGUGAU | 15.3 | 15.2 |  | 
UUUUAACAUGAGGAUCACCCAUGUGAGGAUAUCGAAAUUUAUAUUAAUAUUUAUUUAACGAGAAGGCACAUUUU | 96.4 | 88.4 |  | 
ACAUAUAUUCGAGGAUAUCGGUGAUAAAUUUUACGAGAAGGCGAUAAAAGAUAUAAUCUUAUAGACAUGAGGAUCACCCAUGUA |  |  | 27.3 | 27.1
CCAUGACAAAGUCAUGGAAUACGAACAUGAGGAUCACCCAUGUAGGAUAUGCUACUCAAAGAGUAGCAGAAGGACAUGUGUCUU | 29.9 | 156 |  | 
AAAAAACAUGAGGAUCACCCAUGUCGAAAGACAUGAGGAUAUGUGUGGAAACCAUACUAUACAGAAGGCAUAAAAA |  |  | 37.8 | 371
UUACUAUAACAGAAGGGUAGAUAGUAUAUAAAUGCAGGAUAUGUUACAUGAGGAUCACCCAUGUUUCACCCACAUGAGGAUCAC | 28.5 | 40.7 |  | 
GUUGUGUAAGGAUAUGCCUGGCCGUGAGGCCAGAUUGAAUGGCAGAAGGUACAUGAGGAUCACCCAUGUACGGG | 33.2 | 188 |  | 
GGGCUCGGAGGAUAUACAUGAGGAUCACCCAUGUAGGGCUCGGGUAUUCUCGGGCUCUGUAGAAGGUCGGGCUC | 20.3 | 23.3 |  | 
UUUAAUUUAAUUAAGAUCACAUGAGGAUCACCCAUGUAUAUAUAGGAUAUCAGCUCGAAUAGAGCUGAGAAGGAUAUAUACAUA | 69.3 | 36.2 |  | 
GCUGCAUAGGCAGGAUAUGCAAUAAUUUAAAUAAAAUAUAAUAAAUUAACAUGAGGAUCACCCAUGUAGAAGGGCCUGUGCAGU | 19.8 | 19.2 |  | 
GCUUGAGCUGUGAGGAUAUGAGUUCGGAAAUGAGCUUAGAAGGCACAUGAGGAUCACCCAUGUAAGGUUCGAGU | 38 | 17.7 |  | 
CGGUGACGUGUAGGAUAUGGCGAUGGGUUUUGGCCAGAAGGACAUGAGGAUCACCCAUGUGGUAGAGGGCUGGCGGCUGCCCGU | 13.6 | 57.5 |  | 
GGAUCGAAUGUCAGGAUAUGCUGGUCCUUGGAUCAGCAGAAGGGACAUGAGGAUCACCCAUGUGACGACGGUCC | 64.7 | 503 |  | 
UUUGCAUGACGAGGAUAUCAUUUAUUUCUUGAUUGAGAAGGCGUUCUUUUUAAUACCUAACAUGAGGAUCACCCAUGUGACAGU |  |  | 17.9 | 13.2
UGGUACAUGGGAGGAUAUCCUCAAGAGACAUGAGGAUCACCCAUGUAUUAUAAGCCUAAUGGCAUGGAGAAGGCCCAUGUACCU |  |  | 467 | 49
UGUGAGUUGAUGUUAGAUAGGAGAACAUGAGGAUCACCCAUGUAGGAUAUUCAAAGACGAAGAUAGAAGAAGGACAUAGGUAUC | 24.8 | 66.2 |  | 
CAGGUAGACUGAGGAUAUACAUUAAACAGCUAGUCUAUCUAGCUGCUCACAUGAGGAUCACCCAUGUAGAAGGCAGUCUGCCUG | 26.1 | 75 |  | 

Sequence | apparent Kd [1] [nM] | apparent Kd [2] [nM] | apparent Kd [3] [nM] | apparent Kd [4] [nM]
GGGUUUGGUGUGAGGAUAUGUUUGGGUAAACCCGGGCAGAAGGCACAUGAGGAUCACCCAUGUAAGCCGGGCCC | 14.9 | 14.7 |  | 
UUUAAACAUGAGGAUCACCCAUGUUUUUUUAUGGGAGGAUAUCUAAGUUAAUUAUAUUAAGGAGAAGGCCUAUUUU |  |  | 146 | 26.7
GGUGGUGUCCGAGGAUAUCGUUAGGCGUUGUUGCGAGAAGGCGGACAUGAGGAUCACCCAUGUUUGAUGAAAGAGGAGGUUGUG | 98.5 | 123 |  | 
UCUCUUGGGCAAGGAUAUCCUGCGCGGUUCCGGUUCGUGUCUGUCACAUGAGGAUCACCCAUGUGGGAGAAGGUGCCUGCGGUU | 17.7 | 25.5 |  | 
ACAUGAGGAUCACCCAUGUGUGCAUAGGAUAUUGAGGAUUAGGGAUGUUUUUUUGGAUUUGCCCACAAGAAGGAUGAAAGUGUU |  |  | 10.6 | 10.5
GCGAAGAACGAGAAGGCCACUACAUGAGGAUCACCCAUGUCGUGGAGUAUUGGAGGAUAUCGAUCGGCGUCUCAUGAGGACAUA | 5.73 | 5.61 |  | 
UUUUAACAUGAGGAUCACCCAUGUGAGGAUAUCGAAAUUUAUAUUAAUAUUAUUAUAUCGAGAAGGCACAUUUU | 92.3 | 91.3 |  | 
UAACCGUGAGGAUAUACAUGAGGAUCACCCAUGUAGCAAGCUACGUAACCCACCAUAUGUAGAAGGCACUAGGU | 73.1 | 47.6 |  | 
ACGACGAAAGUCGAACGAUGAUCGAGAAGGACAUGAGGAUCACCCAUGUUCCGUGUAACACGCAUGUAGGAUAUCGAUCAUCGA | 5.17 | 11.4 |  | 
GCUUUACUGGUCAGGAUAUACAUUUGCUACUCUUUGUAGAAGGGACAUGAGGAUCACCCAUGUACUUUACAUUC | 15.3 | 16.6 |  | 
CUUUUGUGAGGAUAUUCGUAGUAGGGUCAUGGUACUAUUACGGAGAAGGCACAUGAGGAUCACCCAUGUUCCUU | 15.4 | 45.1 |  | 
UGCAUGUAAGGAUAUGCACUGCGCGAGCCUGACUCGCAAAGGCAGAAGGUACAUGAGGAUCACCCAUGUGAGAA | 72.6 | 64.6 |  | 
GGUCCAACAUGAGGAUAUAGCACCUUAUUGGUGCUAGAAGGCGUGUCGGUAGACAUGAGGAUCACCCAUGUAUUACAUUGGACC |  |  | 93.2 | 22.4
ACAGUUGAAGCAGGAUAUGUACAUGAGGAUCACCCAUGUUGUCUGAGCGACUGGGAGUGCUAGCUACAGAAGGGCUUUACGACC | 12.9 | 77 |  | 
CGUAUGUCAGGAUAUGCGUAAGCCGGUCAGGGCGAGCGGCAGCAGAAGGGACAUGAGGAUCACCCAUGUUCGGG | 64.6 | 47.8 |  | 
CAGGUAGACUGAGGAUAUACAAAAGACCUAGUCUAUCUAGGUCAACUCACAUGAGGAUCACCCAUGUAGAAGGCAGUCUGCCUG | 19.3 | 70.9 |  | 
AGAAGUUUGUAGAAGGACGACUAAUUUGUAUUCGUAGGAUAUACUAUUUACAUGAGGAUCACCCAUGUUUUUAUGGAACAAUGU | 11.9 | 17.2 |  | 
GAUCCGUCCUAGAAGGCCAUCCAACAUGAGGAUCACCCAUGUGCGGACUGGAGGAUAUAGGUGGGAUAGGCCUAGGGCCCGGUC |  |  | 7.43 | 5.55
CUCUGACAUGAGGAUCACCCAUGUGAGGAUAUGAUGCAGCAGUGGUCUACGCUGUGCAUCAGAAGGCACAUGUG | 101 | 33.4 |  | 
ACACAACAUGAGGAUCACCCAUGUCAGGAUAUGCAGAACAAGAACAAGACAAGACAGAGCAGAAGGGACAACAC | 39.4 | 35.6 |  | 
CAAAACGAGGCAGGAUAUCAAUACAUGAGGAUCACCCAUGUGUGACGUAGGCCGGUCUUCGUGACUGAGAAGGGUCUCUAGUUA | 11 | 40.5 |  | 
UAGUAUAAGGGCAUUAAACAUGAGGAUCACCCAUGUACAAUAGAGGAUAUGCAUUUCGGUUUAGAGUAGAAGGUUAGAGAAUAU | 31.3 | 38.1 |  | 
UAGUAUCUGCAGGAUAUCAGUGGAAAACACGUAUGAGAAGGGCAGACAUGAGGAUCACCCAUGUAUAGGGUCCG | 81.4 | 206 |  | 
UGAUCGAAAGAUCAUAGAUUCUGCUAGGAUAUGCAGAAGUUUCAAUUUACAUGAGGAUCACCCAUGUAGAAGGAGUAGAGUCUA | 5.48 | 5.98 |  | 
